In ChEMBL document CHEMBL3826925, “Design, synthesis and biological evaluation of PSMA/hepsin-targeted heterobivalent ligands” (Eur J Med Chem, 2016):

Columns and labels:
Serine protease hepsin = Serine protease hepsin (Homo sapiens, UniProt P05981); test: Inhibition of recombinant human hepsin using Boc-QAR-AMC as substrate preincubated for 30 mins followed by substrate addition by fluorescence assay
[1] = biological target: Glutamate carboxypeptidase 2 (Homo sapiens, UniProt Q04609); test: Inhibition of PSMA (unknown origin) assessed as reduction in glutamate formation using NAAG as substrate preincubated for 30 mins followed by substrate addition by Amplex red assay
Chain of Glutamate carboxypeptidase 2 (Q04609 whole entry): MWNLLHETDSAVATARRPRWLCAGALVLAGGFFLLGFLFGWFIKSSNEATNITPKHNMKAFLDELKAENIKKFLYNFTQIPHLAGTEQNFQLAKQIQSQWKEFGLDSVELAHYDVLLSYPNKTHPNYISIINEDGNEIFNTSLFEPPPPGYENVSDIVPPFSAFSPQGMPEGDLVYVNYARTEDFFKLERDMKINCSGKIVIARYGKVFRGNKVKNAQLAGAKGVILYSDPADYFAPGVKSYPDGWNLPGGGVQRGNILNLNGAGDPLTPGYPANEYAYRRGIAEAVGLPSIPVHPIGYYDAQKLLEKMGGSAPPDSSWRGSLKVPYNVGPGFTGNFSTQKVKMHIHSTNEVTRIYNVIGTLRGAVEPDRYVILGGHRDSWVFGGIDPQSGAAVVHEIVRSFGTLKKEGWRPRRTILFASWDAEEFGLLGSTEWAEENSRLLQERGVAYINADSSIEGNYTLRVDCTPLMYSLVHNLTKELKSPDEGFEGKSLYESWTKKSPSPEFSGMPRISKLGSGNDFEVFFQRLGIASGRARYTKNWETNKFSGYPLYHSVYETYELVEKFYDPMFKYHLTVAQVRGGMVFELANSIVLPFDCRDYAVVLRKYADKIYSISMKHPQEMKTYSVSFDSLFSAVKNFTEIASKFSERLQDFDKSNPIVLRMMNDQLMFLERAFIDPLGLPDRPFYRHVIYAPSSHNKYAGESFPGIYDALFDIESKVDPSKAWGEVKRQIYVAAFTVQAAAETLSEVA

[2] = Drug uptake in human PC3-ML cells expressing PSMA at 10 to 1000 nM after 4 hrs by flow cytometry; type: ADME, cell-based; conditions: 1 µM
[3] = Drug uptake in human PC3-ML cells expressing hepsin/PSMA at 100 to 1000 nM after 4 hrs by flow cytometry; type: ADME, cell-based; conditions: 1 µM
Procedure, shortened: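 Cells seeded at 5 × 10^5 per well and grown 48 h to full adhesion. Medium then replaced with compound in RPMI 1640 with 10% FBS for 4 h (methods state final concentration 10 µg/mL). Cells washed twice with cold PBS, fixed in 4% paraformaldehyde for 10 min, and uptake read by flow cytometry.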

Tumour [4] = test: Drug uptake in tumor of NOD/Shi-scid/IL-2Rgamma null mouse xenografted with human PC3-ML cells expressing PSMA at 1 nmol, iv measured 24 hrs post dosing by near infrared optical imaging analysis; type: ADME, organism-based, Neoplasm; conditions: in vivo
Procedure, shortened: (§1)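 Six-week-old male NSG mice received 1 million tumor cells subcutaneously in the upper flank. Two weeks later, 1 nmol of the Cy7-labelled ligand in 100 uL PBS was injected via tail vein. NIR fluorescence images were taken 24 hr post injection with a small-animal imaging system.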

Tumour [5] = test: Drug uptake in tumor of NOD/Shi-scid/IL-2Rgamma null mouse xenografted with human PC3-ML cells expressing PSMA/HPN at 1 nmol, iv measured 24 hrs post dosing by near infrared optical imaging analysis; type: ADME, organism-based, Neoplasm; conditions: in vivo; procedure, shortened: as §1

Chain of Serine protease hepsin (P05981 1-162 limits assumed): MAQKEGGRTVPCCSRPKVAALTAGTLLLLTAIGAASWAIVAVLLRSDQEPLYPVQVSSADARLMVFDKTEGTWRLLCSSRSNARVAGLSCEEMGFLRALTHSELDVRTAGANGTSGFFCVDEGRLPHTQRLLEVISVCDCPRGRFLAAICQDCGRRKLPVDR
Chain of Serine protease hepsin (P05981 163-417 limits assumed): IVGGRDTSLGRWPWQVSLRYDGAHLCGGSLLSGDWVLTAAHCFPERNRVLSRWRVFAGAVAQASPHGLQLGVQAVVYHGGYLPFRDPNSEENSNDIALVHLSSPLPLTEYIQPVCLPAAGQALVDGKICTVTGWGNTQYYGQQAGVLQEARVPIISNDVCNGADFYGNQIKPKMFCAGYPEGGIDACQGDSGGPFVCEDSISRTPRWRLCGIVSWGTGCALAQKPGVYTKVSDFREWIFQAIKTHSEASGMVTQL

Compound	IC50 (Serine protease hepsin) [µM]	further results
N=C(N)c1ccc2[nH]c(-c3ccccc3O)cc2c1	44	
CC(C)(C)OC(=O)NCc1ccc(-c2ccc(O)c(-c3cc4cc(C(=N)N)ccc4[nH]3)c2)cc1	11	
N=C(N)c1ccc2[nH]c(-c3cc(-c4cccs4)ccc3O)cc2c1	70	
CC(=O)NC(=N)c1ccc2[nH]c(-c3cc(-c4ccc(CNC(=O)[C@H](CCCCNC(=O)CCCCC[N+]5=C(/C=C/C6=CC(=C/C=C7/N(C)c8ccc(S(=O)(=O)O)cc8C7(C)C)/CCC6)C(C)(C)c6cc(S(=O)(=O)O)ccc65)NC(=O)CCCCCCC(=O)NCCCCC(NC(=O)N[C@@H](CCC(=O)O)C(=O)O)C(=O)O)cc4)ccc3O)cc2c1 (stereo partly specified)		IC50 [1]: 0.025 µM; Drug uptake [2]: Active; Drug uptake [3]: Active
CN1/C(=C/C=C2C=C(/C=C/C3=[N+](CCCCCC(=O)NCCCC[C@H](NC(=O)CCCCCCC(=O)NCCCCC(NC(=O)N[C@@H](CCC(=O)O)C(=O)O)C(=O)O)C(=O)NCc4ccc(-c5ccc(O)c(-c6cc7cc(C(=N)N)ccc7[nH]6)c5)cc4)c4ccc(S(=O)(=O)O)cc4C3(C)C)CCC/2)C(C)(C)c2cc(S(=O)(=O)O)ccc21 (stereo partly specified)		Drug uptake [2]: Active; Drug uptake [3]: Active; Drug uptake (Tumour [4]): Not Active; Drug uptake (Tumour [5]): Active

Second part, led by results:

IC50 (Serine protease hepsin) [µM]	Compound	further results
7.3	COc1ccc(-c2ccc(O)c(-c3cc4cc(C(=N)N)ccc4[nH]3)c2)cc1	
8.9	N=C(N)c1ccc2[nH]c(-c3cc(-c4ccccc4)ccc3O)cc2c1	
5.9	N=C(N)c1ccc2[nH]c(-c3cc(-c4ccc(F)cc4)ccc3O)cc2c1	
9.3	N=C(N)c1ccc2[nH]c(-c3cc(-c4ccc(CN)cc4)ccc3O)cc2c1	
14	N=C(N)c1ccc2[nH]c(-c3cc(-c4ccc(C(F)(F)F)cc4)ccc3O)cc2c1	
23	N=C(N)c1ccc2[nH]c(-c3cc(-c4ccc(Cl)cc4)ccc3O)cc2c1	
